The subject of experiment [1] is VCaP. Kind of experiment: Antiproliferative activity against human VCaP cells measured after 5 days by Cell Titer-Glo assay. The experiment is classed as functional, cell-based. Conditions: 120 h. In short, it runs like this: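 Cells were seeded and incubated overnight at 37 °C, 5% CO2. Serial compound dilutions were then added. Viability was read by CellTiter-Glo luminescence after 5 days, and IC50 was obtained by curve fitting.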

Experiment [2] deals with Cyclin-dependent kinase 12 (Homo sapiens) (UniProt Q9NYV4). In words: Binding affinity to CDK12 in human VCaP cells incubated for 4 hrs by streptavidin-biotin pull down assay. The experiment is classed as cell-based. In short, it runs like this: (§1)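 VCaP cells were treated with a biotinylated probe for 4 h and lysed in RIPA buffer. Lysate was incubated with streptavidin beads overnight at 4 °C. Beads were washed three times with PBST (0.1% Tween) and eluted in 2X SDS loading buffer. Proteins were separated by SDS-PAGE.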

Experiment [3] concerns the target Cyclin-dependent kinase 13 (Homo sapiens) (UniProt Q14004). In words: Binding affinity to CDK13 in human VCaP cells incubated for 4 hrs by streptavidin-biotin pull down assay. The experiment is classed as cell-based. Summed up:
as §1

The subject of experiment [4] is VCaP. In words: Antitumor activity against human VCaP cells xenografted in mouse assessed as reduction in tumor growth at 0.5 to 1.5 mg/kg, ip treated for 27 days. The class given is functional, organism-based. Conditions: dose 0.5-1.5 mg/kg, time 27.0 day. In short, it runs like this:
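VCaP CRPC cells (5×10^6) were injected […] NSG or CB17SCID mice. Dosing began at tumours of ~200–400 mm3: 0.5 or 1.5 mg/kg i.p. for 27 days. Vehicle was 20% PEG400, 6% Cremophor EL, 74% PBS. Tumours were collected at the end for Western blot.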

For experiment [5], the target named is Cyclin-dependent kinase 4/cyclin D1 (Homo sapiens, UniProt P11802). In words: Inhibition of CDK4/Cyclin D1 (unknown origin) by ADP-Glo kinase assay. The class given is protein-complex assay.
Sequence of Cyclin-dependent kinase 4/cyclin D1 (P11802 whole entry): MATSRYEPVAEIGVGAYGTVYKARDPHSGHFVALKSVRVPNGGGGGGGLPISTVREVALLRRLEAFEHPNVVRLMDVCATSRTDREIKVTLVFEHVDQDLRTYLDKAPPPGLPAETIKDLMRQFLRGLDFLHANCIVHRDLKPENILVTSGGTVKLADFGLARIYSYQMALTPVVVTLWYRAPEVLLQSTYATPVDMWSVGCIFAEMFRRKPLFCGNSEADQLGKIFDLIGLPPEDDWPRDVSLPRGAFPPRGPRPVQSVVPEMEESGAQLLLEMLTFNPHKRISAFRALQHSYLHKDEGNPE
Sequence of Cyclin-dependent kinase 4/cyclin D1 (P24385 whole entry, further chain): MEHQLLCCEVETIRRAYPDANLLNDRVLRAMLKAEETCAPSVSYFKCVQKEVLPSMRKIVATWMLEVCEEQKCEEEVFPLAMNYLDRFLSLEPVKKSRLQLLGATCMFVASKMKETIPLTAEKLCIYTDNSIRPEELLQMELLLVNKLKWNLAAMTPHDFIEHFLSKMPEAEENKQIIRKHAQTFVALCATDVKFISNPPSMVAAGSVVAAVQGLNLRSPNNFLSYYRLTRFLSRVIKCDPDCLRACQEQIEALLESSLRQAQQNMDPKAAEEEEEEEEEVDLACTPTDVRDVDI
For another experiment, the target named is CDK8/Cyclin C (Homo sapiens, UniProt P49336). Kind of experiment: Inhibition of CDK8/Cyclin C (unknown origin) by ADP-Glo kinase assay. The experiment is classed as protein-complex assay.
Sequence of CDK8/Cyclin C (P49336 whole entry): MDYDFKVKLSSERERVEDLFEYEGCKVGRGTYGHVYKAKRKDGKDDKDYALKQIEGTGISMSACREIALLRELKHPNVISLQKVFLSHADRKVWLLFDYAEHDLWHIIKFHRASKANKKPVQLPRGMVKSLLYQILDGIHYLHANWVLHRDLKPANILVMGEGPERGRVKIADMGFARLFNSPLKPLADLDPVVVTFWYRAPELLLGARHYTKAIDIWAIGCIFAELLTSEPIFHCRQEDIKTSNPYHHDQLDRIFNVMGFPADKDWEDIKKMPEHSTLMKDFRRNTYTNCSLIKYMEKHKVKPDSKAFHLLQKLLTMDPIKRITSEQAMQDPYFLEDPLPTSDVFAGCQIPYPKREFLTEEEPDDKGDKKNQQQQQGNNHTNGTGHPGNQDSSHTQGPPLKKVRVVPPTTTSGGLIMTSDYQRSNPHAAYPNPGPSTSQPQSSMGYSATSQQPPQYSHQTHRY
Sequence of CDK8/Cyclin C (P24863 whole entry, further chain): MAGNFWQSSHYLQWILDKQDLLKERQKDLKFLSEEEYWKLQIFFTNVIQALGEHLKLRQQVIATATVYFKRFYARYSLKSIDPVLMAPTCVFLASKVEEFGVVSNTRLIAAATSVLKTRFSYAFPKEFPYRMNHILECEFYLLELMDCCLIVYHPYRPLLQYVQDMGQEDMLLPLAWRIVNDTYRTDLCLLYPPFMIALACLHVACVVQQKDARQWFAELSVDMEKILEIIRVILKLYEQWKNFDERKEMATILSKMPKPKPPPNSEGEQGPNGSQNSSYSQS
Experiment [6] addresses T1, Cyclin-dependent kinase 5/CDK5 activator 1 (Homo sapiens, UniProt Q00535). In words: Inhibition of CDK5/p25NCK (unknown origin) by ADP-Glo kinase assay. The class given is protein-complex assay. For orientation: ADP-Glo first removes unused ATP, then detects ADP through luciferase.
A further experiment concerns the target CDK9/Cyclin K (Homo sapiens, UniProt P50750). In words: Inhibition of CDK9/Cyclin K (unknown origin) by ADP-Glo kinase assay. The class given is protein-complex assay.
The target of the next experiment is CDK6/cyclin D1 (Homo sapiens, UniProt Q00534). Kind of experiment: Inhibition of CDK6/cyclin D1 (unknown origin) by ADP-Glo kinase assay. The experiment is classed as protein-complex assay.
Sequence of CDK6/cyclin D1 (P24385 whole entry): as the sequence (P24385 whole entry, further chain) above
Sequence of CDK6/cyclin D1 (Q00534 whole entry): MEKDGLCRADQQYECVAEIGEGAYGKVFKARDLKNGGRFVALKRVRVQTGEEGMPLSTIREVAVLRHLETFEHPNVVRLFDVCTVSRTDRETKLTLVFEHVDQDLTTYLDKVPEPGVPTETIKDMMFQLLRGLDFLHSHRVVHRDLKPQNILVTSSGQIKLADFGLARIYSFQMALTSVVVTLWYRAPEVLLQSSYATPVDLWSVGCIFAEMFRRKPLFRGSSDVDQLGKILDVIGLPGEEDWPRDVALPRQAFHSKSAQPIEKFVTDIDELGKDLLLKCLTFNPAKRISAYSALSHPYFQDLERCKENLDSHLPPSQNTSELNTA
The subject of experiment [7] is VCaP. In words: Upregulation of c-PARP expression in human VCaP cells at 10 to 300 nM pretreated for 2 hrs followed by compound washout measured after 12 hrs by Western blot analysis. The experiment is classed as functional, cell-based. Conditions: dose 10-300 nM. In short, it runs like this:
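VCaP cells were grown in DMEM GlutaMAX with 10% FBS and P/S. After treatment they were washed with cold PBS and lysed in RIPA with protease inhibitors. Equal protein was run on 4–12% Bis-Tris SDS-PAGE, transferred to nitrocellulose, and probed for cleaved PARP with α-tubulin as loading control. Detection used HRP secondary antibodies.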
(Immunoblotting shows a protein as a band on a membrane.)

For experiment [8], the target named is Cyclin-C/Cyclin-dependent kinase 19 (Homo sapiens, UniProt Q9BWU1). In words: Inhibition of CDK19/Cyclin C (unknown origin) by ADP-Glo kinase assay. The experiment is classed as protein-complex assay.
Sequence of Cyclin-C/Cyclin-dependent kinase 19 (Q9BWU1 whole entry): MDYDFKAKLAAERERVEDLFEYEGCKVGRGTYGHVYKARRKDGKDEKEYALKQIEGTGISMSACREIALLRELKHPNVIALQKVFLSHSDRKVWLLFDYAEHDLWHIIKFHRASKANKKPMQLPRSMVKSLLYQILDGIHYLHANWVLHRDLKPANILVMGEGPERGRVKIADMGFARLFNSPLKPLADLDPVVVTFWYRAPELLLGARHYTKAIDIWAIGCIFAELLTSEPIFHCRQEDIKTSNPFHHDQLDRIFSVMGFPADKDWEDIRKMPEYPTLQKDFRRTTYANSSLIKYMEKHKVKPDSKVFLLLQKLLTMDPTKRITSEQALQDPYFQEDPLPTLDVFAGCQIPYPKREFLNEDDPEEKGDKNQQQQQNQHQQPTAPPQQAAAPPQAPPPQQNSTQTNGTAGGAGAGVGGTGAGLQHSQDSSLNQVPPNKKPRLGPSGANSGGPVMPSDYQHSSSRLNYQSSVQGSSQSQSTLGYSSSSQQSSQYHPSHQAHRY
Sequence of Cyclin-C/Cyclin-dependent kinase 19 (P24863 whole entry, further chain): as the sequence (P24863 whole entry, further chain) above
For a further experiment, the target named is CDK1/Cyclin E (Homo sapiens, UniProt P06493). Kind of experiment: Inhibition of CDK1/Cyclin E1 (unknown origin) by ADP-Glo kinase assay. The class given is protein-complex assay. In short, it runs like this:
(§2)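 Kinase inhibition was measured by ADP-Glo assay. IC50 values are means of three independent experiments.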

A further experiment addresses CDK7/Cyclin H/MNAT1 (Homo sapiens, UniProt P50613). Kind of experiment: Inhibition of CDK7/cyclin H/MAT1 (unknown origin) by ADP-Glo kinase assay. The class given is protein-complex assay.
The target of experiment [9] is T1, Cyclin-dependent kinase 5/CDK5 activator 1. In words: Inhibition of CDK5/p35NCK (unknown origin) by ADP-Glo kinase assay. The class given is protein-complex assay.
Experiment [10] addresses Cyclin-Y/Cyclin-dependent kinase 16 (Homo sapiens, UniProt Q00536). Kind of experiment: Inhibition of CDK16/cyclin Y (unknown origin) by ADP-Glo kinase assay. The experiment is classed as protein-complex assay.
A further experiment addresses CDK9/cyclin T1 (Homo sapiens, UniProt P50750). In words: Inhibition of CDK9/Cyclin T1 (unknown origin) by ADP-Glo kinase assay. The experiment is classed as protein-complex assay.
Experiment [11] relates to VCaP. Kind of experiment: Downregulation of RAD51 expression in human VCaP cells at 10 to 300 nM pretreated for 2 hrs followed by compound washout measured after 12 hrs by Western blot analysis. The class given is functional, cell-based. Conditions: dose 10-300 nM.
A further experiment concerns the target CDK1/Cyclin A (Homo sapiens, UniProt P06493). In words: Inhibition of CDK1/Cyclin A2 (unknown origin) by ADP-Glo kinase assay. The experiment is classed as protein-complex assay. Summed up: as §2
In experiment [12] the test system is VCaP. Kind of experiment: Antiproliferative activity against human VCaP cells assessed as irreversible cell growth inhibition pretreated for 6 hrs followed by compound washout and subsequent addition of compound-free medium measured after 5 days by Cell Titer-Glo assay. The class given is functional, cell-based. Summed up: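 VCaP cells (DMEM GlutaMAX, 10% FBS) were exposed to compound for 6 h. The compound was then removed and cells were grown in compound-free medium for 5 days before the viability read-out.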
A general note: ATP-based viability assays read luminescence as a measure of living cells.

The text below walks through data of ChEMBL document CHEMBL6115035 (J Med Chem, 2025).

pIC50: −log10 of the molar value. The source made the active and inactive calls. The rule behind the calls is not given here.

T1 sequence (Q00535 whole entry): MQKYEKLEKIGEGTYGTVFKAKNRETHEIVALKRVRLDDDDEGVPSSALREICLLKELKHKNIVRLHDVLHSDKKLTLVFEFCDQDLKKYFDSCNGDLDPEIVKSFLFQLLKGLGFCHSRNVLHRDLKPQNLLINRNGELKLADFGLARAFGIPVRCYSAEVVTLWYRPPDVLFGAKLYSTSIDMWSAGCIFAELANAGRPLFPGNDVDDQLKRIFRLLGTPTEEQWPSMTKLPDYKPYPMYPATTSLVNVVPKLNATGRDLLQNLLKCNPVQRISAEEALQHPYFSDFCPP
T1 sequence (Q15078 whole entry, further chain): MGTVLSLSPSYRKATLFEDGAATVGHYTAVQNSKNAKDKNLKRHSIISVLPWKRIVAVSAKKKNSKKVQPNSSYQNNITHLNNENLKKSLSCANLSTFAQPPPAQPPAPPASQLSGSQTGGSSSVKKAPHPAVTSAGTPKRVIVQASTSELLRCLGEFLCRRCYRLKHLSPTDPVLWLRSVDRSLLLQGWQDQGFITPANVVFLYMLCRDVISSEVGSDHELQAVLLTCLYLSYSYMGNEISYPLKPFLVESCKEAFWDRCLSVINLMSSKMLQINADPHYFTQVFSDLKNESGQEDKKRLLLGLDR
Sequence of CDK9/Cyclin K (P50750 whole entry): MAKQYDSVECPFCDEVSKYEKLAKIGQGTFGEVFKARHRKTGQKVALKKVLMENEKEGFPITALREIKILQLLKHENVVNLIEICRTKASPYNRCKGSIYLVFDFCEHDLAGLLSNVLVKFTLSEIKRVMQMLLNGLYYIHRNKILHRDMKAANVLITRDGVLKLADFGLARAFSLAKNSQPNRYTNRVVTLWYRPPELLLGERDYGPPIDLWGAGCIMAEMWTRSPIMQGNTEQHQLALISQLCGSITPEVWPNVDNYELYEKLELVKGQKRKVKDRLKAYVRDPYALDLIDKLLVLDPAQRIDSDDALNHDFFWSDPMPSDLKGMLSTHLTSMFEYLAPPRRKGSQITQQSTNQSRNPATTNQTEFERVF
Sequence of CDK9/Cyclin K (O75909 whole entry, further chain): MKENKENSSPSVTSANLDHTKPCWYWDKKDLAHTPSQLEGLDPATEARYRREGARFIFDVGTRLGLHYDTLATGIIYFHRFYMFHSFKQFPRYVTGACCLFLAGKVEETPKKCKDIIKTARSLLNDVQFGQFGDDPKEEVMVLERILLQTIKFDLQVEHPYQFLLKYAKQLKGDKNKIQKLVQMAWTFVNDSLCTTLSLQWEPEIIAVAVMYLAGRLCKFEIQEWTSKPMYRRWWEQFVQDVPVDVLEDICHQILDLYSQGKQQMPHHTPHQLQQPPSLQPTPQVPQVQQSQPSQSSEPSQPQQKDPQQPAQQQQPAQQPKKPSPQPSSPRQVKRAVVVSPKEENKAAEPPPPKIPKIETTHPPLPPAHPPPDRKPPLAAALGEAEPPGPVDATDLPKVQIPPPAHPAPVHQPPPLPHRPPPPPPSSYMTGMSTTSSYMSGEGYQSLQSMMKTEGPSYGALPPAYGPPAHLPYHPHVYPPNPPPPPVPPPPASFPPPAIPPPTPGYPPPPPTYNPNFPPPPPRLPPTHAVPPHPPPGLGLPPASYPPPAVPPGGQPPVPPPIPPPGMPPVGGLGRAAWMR
Sequence of CDK7/Cyclin H/MNAT1 (P51946 whole entry): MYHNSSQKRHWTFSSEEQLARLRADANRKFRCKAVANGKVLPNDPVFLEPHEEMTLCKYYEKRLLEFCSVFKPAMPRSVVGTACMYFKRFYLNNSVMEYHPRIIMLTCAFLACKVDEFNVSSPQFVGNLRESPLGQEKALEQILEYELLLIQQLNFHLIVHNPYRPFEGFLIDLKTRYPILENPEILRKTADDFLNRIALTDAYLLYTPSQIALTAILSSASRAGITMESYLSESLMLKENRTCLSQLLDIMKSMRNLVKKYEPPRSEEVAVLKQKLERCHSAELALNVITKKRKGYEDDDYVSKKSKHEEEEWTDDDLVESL
Sequence of CDK7/Cyclin H/MNAT1 (P50613 whole entry): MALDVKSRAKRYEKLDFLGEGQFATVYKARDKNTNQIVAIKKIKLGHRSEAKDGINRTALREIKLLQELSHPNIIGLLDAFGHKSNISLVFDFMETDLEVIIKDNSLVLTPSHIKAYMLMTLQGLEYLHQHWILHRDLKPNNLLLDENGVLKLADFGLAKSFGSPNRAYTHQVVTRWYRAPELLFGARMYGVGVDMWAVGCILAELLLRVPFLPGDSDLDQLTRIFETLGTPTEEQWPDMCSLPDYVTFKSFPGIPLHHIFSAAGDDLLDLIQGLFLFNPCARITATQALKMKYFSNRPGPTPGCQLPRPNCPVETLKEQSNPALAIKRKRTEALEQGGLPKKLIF
Sequence of CDK7/Cyclin H/MNAT1 (P51948 whole entry, further chain): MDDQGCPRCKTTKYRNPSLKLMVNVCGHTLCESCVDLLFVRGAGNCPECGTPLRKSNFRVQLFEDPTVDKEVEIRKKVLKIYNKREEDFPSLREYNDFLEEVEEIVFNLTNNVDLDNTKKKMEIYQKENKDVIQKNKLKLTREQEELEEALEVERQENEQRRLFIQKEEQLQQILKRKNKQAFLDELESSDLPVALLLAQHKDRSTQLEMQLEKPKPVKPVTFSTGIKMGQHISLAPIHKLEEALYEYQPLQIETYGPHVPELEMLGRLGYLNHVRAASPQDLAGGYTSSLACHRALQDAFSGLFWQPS

Broadly, the pIC50 is −log10 of the IC50, conventionally taken in molar units. Read a low pIC50 as a large IC50. As to `C=CC(=O)Nc1cc(N(C(=O)NCc2ccccc2)[C@H]2CC[C@H](Nc3ccc(C#N)cn3)CC2)ccc1N1C[C@H]2C[C@@H]1CN2C`, the negative-log IC50 (pIC50) in the experiment on VCaP [1] is 7.12.
Consider `C=CC(=O)Nc1cc(N(C(=O)NCc2ccccc2)[C@H]2CC[C@H](Nc3ccc(C#N)cn3)CC2)ccc1N1CCC(N(C)C(=O)CCOCCOCCOCCOCCNC(=O)CCCC[C@@H]2SC[C@@H]3NC(=O)N[C@@H]32)CC1`, for which the outcome in experiment [2] and in experiment [3] was Active.
On to `Cn1ncc(Cl)c1-c1cc(C(=O)N[C@H](CN)Cc2ccc(F)c(F)c2)oc1Cl`, for which, in the experiment on VCaP [4], the outcome was Active.
Turning to `Cn1cc(-c2ccc(N(C(=O)NCc3ccccc3)[C@H]3CC[C@H](Nc4ccc(C#N)cn4)CC3)cc2)ccc1=O`, the negative-log IC50 (pIC50) in experiment [5] was 5.28; at CDK8/Cyclin C, less than 5.00; in experiment [6] it was 5.31; against CDK9/Cyclin K, 6.15; on CDK6/cyclin D1, 5.06; in [8] it was less than 5.00. Besides, the negative-log IC50 (pIC50) against CDK1/Cyclin E was less than 5.00; against CDK7/Cyclin H/MNAT1, 6.17; in experiment [9] it was 5.30; in [10] it was less than 5.00; against CDK9/cyclin T1 it was 6.29; against CDK1/Cyclin A, less than 5.00. The result with VCaP [7] and in the experiment with VCaP [11] was inactive.
Take `C=CC(=O)Nc1cc(N(C(=O)NCc2ccccc2)[C@H]2CC[C@H](Nc3ccc(C#N)cn3)CC2)ccc1N1CCN(C)[C@@H](C)C1`: the pIC50 in the experiment on VCaP [1] is 8.37.
Regarding `Cn1cc(-n2cnc3c(NCc4nc5cc(Cl)c(Cl)cc5[nH]4)nc(N4CCOCC4)nc32)cn1`, the inhibition entry with VCaP [12] was “inactive”.
